IDE cell activ: IDE (human) activation, cell-based | activation, % at 5.96 µM | hit rate 0.073% among 340,000 | AID 493087 | P14735 | HEK cells, FAbeta-B cleavage, fluorescence polarization; 0% vehicle, 100% cell-free pure enzyme wells;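 active = activation above the mean of all tested compounds plus 3 SD, set per screening campaign, cut at about 17% in these data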
proCasp7 act: activates human procaspase-7, counter-screen for procaspase-3 activators; P55210; activation, % at 8.5 µM; recombinant procaspase-7, Ac-DEVD-pNA absorbance 405 nm; D23A/D198A/D206A triple mutant, cannot self-cleave; scale: DMSO 0, 5 µM enzyme 100; hit rate 0.093% among 330,000;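 active = percent activation above the screen-wide mean plus 3 SD, cut at about 25% in these data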
Target sequence (P55210 whole entry D23A/D198A/D206A): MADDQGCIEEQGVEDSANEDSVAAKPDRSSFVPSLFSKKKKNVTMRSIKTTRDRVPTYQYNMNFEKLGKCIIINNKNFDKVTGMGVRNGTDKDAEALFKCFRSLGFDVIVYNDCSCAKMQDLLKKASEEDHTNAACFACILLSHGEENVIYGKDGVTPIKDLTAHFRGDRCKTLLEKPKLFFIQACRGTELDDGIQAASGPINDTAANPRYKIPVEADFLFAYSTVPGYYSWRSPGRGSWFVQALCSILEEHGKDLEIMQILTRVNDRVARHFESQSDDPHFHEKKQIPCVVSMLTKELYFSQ
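Detection: p-Nitroaniline absorbance at 405 nm, read at 0 and 120 min; system: Uncleavable procaspase-7 mutant enzyme; evaluation: % activation from two-timepoint absorbance difference, scaled to controls; times: 1 h enzyme–compound preincubation and 2 h substrate reaction, both 25 °C; buffer or medium: Zinc-free HEPES pH 7.4 with 300 mM NaCl, 0.01% Triton X-100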
TPT1 inhibitor: blocks Candida albicans tRNA 2'-phosphotransferase | recombinant caTPT1, FP RNA substrate dephosphorylation | inhibition, % at 5 µM | hit rate 0.81% among 300,000 | AID 1962;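 active = inhibition above the mean of all tested compounds plus 3 SD, set per screening campaign, cut at about 24% in these data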
proCasp3 act: activates human procaspase-3. P42574. recombinant procaspase-3 D3A, Ac-DEVD-pNA absorbance 405 nm. activation, % at 8.5 µM. hit rate 0.11% among 330,000. AID 463141;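 active = activation above the mean of all tested compounds plus 3 SD, cut at about 21% in these data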
Target sequence (P42574 whole entry D9A/D28A/D175A): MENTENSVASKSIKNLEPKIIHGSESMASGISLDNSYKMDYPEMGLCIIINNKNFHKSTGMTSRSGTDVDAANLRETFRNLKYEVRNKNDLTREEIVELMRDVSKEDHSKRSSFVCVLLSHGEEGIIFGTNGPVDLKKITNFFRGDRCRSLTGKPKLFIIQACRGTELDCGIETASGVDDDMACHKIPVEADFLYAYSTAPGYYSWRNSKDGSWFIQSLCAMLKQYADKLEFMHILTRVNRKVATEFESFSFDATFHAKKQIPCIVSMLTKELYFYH
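material = Procaspase-3 D3A mutant | probe or stimulus = Ac-DEVD-pNA | compound = single dose, 8.5 µM nominal compound, 0.8% DMSO | timing = 1 h preincubation, 2 h reaction | measured by = 405 nm absorbance of p-nitroaniline, reads at 0 and 120 min | benchmarks = DMSO-only low control, 5 µM PC-3 D3A high control | repeats = singlicate, each compound tested once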
IDE cell inh: inhibits human insulin-degrading enzyme in HEK cells. P14735. FAbetaB cleavage, fluorescence polarization. inhibition, % at 5.59 µM. hit rate 0.41% among 320,000;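 active = percent inhibition above the average of all tested compounds plus 3 SD, set per screening campaign, cut at about 16% in these data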;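 note: IDE supplied by intact live HEK cells; FP after avidin binding of uncleaved biotin substrate so inhibition keeps polarization high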
IDE cell inh cf: cellular human IDE inhibition, confirmation; HEK cells, FAbetaB cleavage, fluorescence polarization; shares compounds with IDE cell inh; inhibition, % at 5.59 µM; AID 435028; hit rate 51% among 1,200;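 active = mean inhibition across triplicate wells above the cutoff set by the earlier primary insulin-degrading enzyme screen, cut at about 16% in these data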
HEK cytotox: kills HEK cells in IDE inhibitor counter-screen; hit rate 28% among 1,200; HEK293 cytotoxicity, ATP luminescence; AID 449730; inhibition, % at 5.59 µM; shares compounds with IDE cell inh; in the data active = inhibition above about 22%
Of the large screens only hits and unclear results are named; the others gave an inactive call (follow-up assays come after a bar, where shown). In the library only some 1.2% were active in any assay of this set; here they are far more common.

COc1ccc(CC2=CC(=O)c3ccccc3C2=O)cc1	IDE cell inh 45.9 | IDE cell inh cf 34.6 | HEK cytotox 68.0
CCOC(=O)Cc1csc(-n2sc3ccccc3c2=O)n1	IDE cell inh 16.5 | IDE cell inh cf inactive | HEK cytotox 28.1
Cc1ccc(O)c(C(=O)c2cc(C#N)c(=O)n(-c3c(C)n(C)n(-c4ccccc4)c3=O)c2)c1	none
COc1ccc(CCNC(=O)c2cccnc2Cl)cc1OC	none
O=C(NCc1ccc(F)cc1)c1cccc2c1C(=O)c1ccc(N3CCC(Cc4ccccc4)CC3)cc1S2(=O)=O	none (no result: TPT1 inhibitor)
COc1ccc(C)cc1NC(=O)c1nn(C)cc1Br	none
CCCCc1cc(=O)oc2c(C)c(OCC(=O)N3C[C@H]4C[C@@H](C3)c3cccc(=O)n3C4)ccc12	IDE cell inh 23 | IDE cell inh cf inactive | HEK cytotox inactive
CCOC(=O)C(C)N1C(=O)S/C(=C\c2ccc(-c3ccccc3C(=O)O)o2)C1=O (stereo not drawn)	none
Cc1cccc(C(=O)NCC(=O)OC(C)C(=O)Nc2ccc(Cl)cn2)c1 (stereo not drawn)	IDE cell inh 16 | IDE cell inh cf inactive | HEK cytotox inactive
CCc1ccc(C(=O)/C=C2\Sc3ccccc3NC2=O)cc1	IDE cell inh 18 | IDE cell inh cf inactive | HEK cytotox inactive
COc1cccc2sc(Nc3nc(-c4ccncc4)cs3)nc12	IDE cell inh 17 | IDE cell inh cf inactive | HEK cytotox 61
Cc1cccc(C(=O)Nc2ccnc(-c3ccncc3)n2)c1	IDE cell inh 51 | IDE cell inh cf 27 | HEK cytotox inactive
COc1ccc(OC)c(CN2CCN(C(=O)CN3C(=O)NC4(CCCC4)C3=O)CC2)c1	none
c1ccc(CNC2CC3CCC2C3)cc1 (stereo not drawn)	none (no result: proCasp7 act, TPT1 inhibitor, proCasp3 act, IDE cell inh)
CCOc1ccc(/C=N/NC(=O)c2nnn(-c3nonc3N)c2-c2ccc(OCC)cc2)cc1	IDE cell inh 22 | IDE cell inh cf inactive | HEK cytotox inactive
COc1ccc(S(=O)(=O)N2CCOCC2)cc1NS(=O)(=O)c1ccc(F)c(F)c1	none (no result: TPT1 inhibitor)
COc1ccc(Br)cc1/C=N/NC(=O)CNC(=O)C1COc2ccccc2O1 (stereo not drawn)	IDE cell inh 30 | IDE cell inh cf 23 | HEK cytotox inactive
Cc1csc(SCC(=O)NC2CCS(=O)(=O)C2)n1 (stereo not drawn)	none (no result: TPT1 inhibitor)
OCC1(Cc2ccccc2F)CCCN(Cc2c(F)ccc(F)c2F)C1 (stereo not drawn)	none
COc1cc(/C=C2\SC(=S)N(NC(=O)c3ccncc3)C2=O)ccc1O	IDE cell inh 81 | IDE cell inh cf 165 | HEK cytotox inactive
COc1cc(/C=N/Nc2nc3ccccc3[nH]2)cc(OC)c1O	IDE cell inh 18 | IDE cell inh cf inactive | HEK cytotox 24
CCCNC(=O)NNC(=O)c1ccc(F)cc1	none
COc1ccc(/C=C2\CC/C(=C\c3ccc(OC)c(OC)c3)C2=O)cc1OC	none
COc1ccc(C2C=C(Nc3ccccc3)C(=O)N2c2ccccc2)cc1OC (stereo not drawn)	IDE cell inh 17 | IDE cell inh cf inactive | HEK cytotox 23
CC(=O)Oc1ccc(Cl)cc1/C=C/c1cc(OC(C)=O)c2ccccc2n1	IDE cell inh 37 (no result: IDE cell activ) | IDE cell inh cf 89 | HEK cytotox inactive
CCCCc1cc(=O)oc2cc(OCC(=O)N3CCC(C(N)=O)CC3)ccc12	IDE cell inh 18 | IDE cell inh cf inactive | HEK cytotox inactive
Cc1cc(/C=N/NC(=O)c2cccc([N+](=O)[O-])c2)c(C)n1-c1ccccc1	none
CCC(=O)N1CCN(c2ccnc3cc(Cl)ccc23)CC1	none
N#Cc1ccc(CSc2nnc(-c3cccnc3)n2-c2ccccc2)cc1	IDE cell inh 18.9 | IDE cell inh cf inactive | HEK cytotox 28.5
O=C1CSC(=S)N1CC1CCCO1 (stereo not drawn)	IDE cell inh 17.9 | IDE cell inh cf inactive | HEK cytotox inactive
CC(C)(CC(=O)O)CC(=O)N1CCN(c2nc3ccc(Cl)cc3s2)CC1	IDE cell inh 16.5 | IDE cell inh cf inactive | HEK cytotox inactive
Cc1cccc(Nc2ncnc3c2cnn3C)c1	none
O=C1CC2(CCCCC2)CC(=O)N1CCc1ccccc1	none (no result: proCasp7 act, TPT1 inhibitor, proCasp3 act, IDE cell inh)
COc1ccccc1C(=O)NCC(=O)OCC(=O)c1ccc2c(c1)-c1ccccc1C2	IDE cell inh 22 | IDE cell inh cf inactive | HEK cytotox inactive
CC(C)c1ccccc1-n1c(SCc2cc(=O)oc3ccc4ccccc4c23)nnc1-c1cccnc1	IDE cell inh 23.7 | IDE cell inh cf inactive | HEK cytotox inactive
COC(=O)c1cc(NC(=O)c2ccc(-c3ccccc3)cc2)ccc1Cl	IDE cell inh 30.2 | IDE cell inh cf inactive | HEK cytotox 27.9
CCN1CCc2c(sc(NC(=O)c3ccc(S(=O)(=O)N4CCCC4)cc3)c2C(=O)NC)C1	none
O=C(NNC(=O)c1ccc(Cl)cc1Cl)c1csc(-c2cccnc2)n1	IDE cell inh 21 | IDE cell inh cf inactive | HEK cytotox inactive
COCC1CCCN(C(=O)c2ccc3oc(Cc4ccc(Cl)cc4)nc3c2)C1 (stereo not drawn)	none
CCOC(=O)N1CCN(S(=O)(=O)c2ccc(C(=O)Nc3sc4c(c3C(=O)OC)CCN(C)C4)cc2)CC1	none
NNC(=O)/C(=C\c1ccc(Br)cc1)NC(=O)c1cccs1	IDE cell inh 17 | IDE cell inh cf inactive | HEK cytotox inactive
Cc1ccc(NC(=O)C(C)Sc2nnc(-c3cccnc3)n2-c2ccccc2)cc1 (stereo not drawn)	IDE cell inh 23.5 | IDE cell inh cf inactive | HEK cytotox inactive
CS(=O)(=O)c1ccc(N)c(SSc2cc(S(C)(=O)=O)ccc2N)c1	IDE cell inh 30 | IDE cell inh cf 27 | HEK cytotox inactive
CN(C)c1nc(SCC(=O)Nc2ccccc2)nc(N2CCOCC2)n1	IDE cell inh 20.2 | IDE cell inh cf inactive | HEK cytotox inactive
O=C(c1ccc2ncsc2c1)N1CCN(c2ccccc2Cl)CC1	none
CCC(=O)N(CCc1ccc(S(N)(=O)=O)cc1)C1CC(=O)N(c2ccc(OC)cc2)C1=O (stereo not drawn)	none
CC(=O)N/N=C/c1cc(C(C)C)cc(/C=N/NC(C)=O)c1O	IDE cell inh 23 | IDE cell inh cf 35 | HEK cytotox inactive
CN1CCc2c(sc3c2C(=O)NC(c2ccco2)N3)C1 (stereo not drawn)	none
CCOC(=O)N1CCN(c2ccnc3cc(Cl)ccc23)CC1	IDE cell inh 37.1 | IDE cell inh cf 19.9 | HEK cytotox inactive
O=C(O)C(Cc1ccccc1)N1C(=O)/C(=C/C=C/c2ccco2)SC1=S (stereo not drawn)	none (no result: proCasp7 act, TPT1 inhibitor, proCasp3 act, IDE cell inh)

High-throughput results: PubChem BioAssay, The Scripps Research Institute Molecular Screening Center
